The source of these data is ChEMBL document CHEMBL5046237, “Identification of MRTX1133, a Noncovalent, Potent, and Selective KRASG12D Inhibitor” (J Med Chem, 2022).

For orientation: IC50 means the midpoint of a concentration-inhibition curve. The Kd is the equilibrium constant for the complex coming apart. By inhibition in vivo is commonly meant the change of the read-out against control, counted positive when it falls. Broadly, the AUC is concentration integrated over time. The low end stands for less exposure, the high end for more exposure.

The nature of series [1]: Inhibition of human C-terminal Avi biotinylated tagged KRAS isoform 4B G12D mutant (1 to 169 residues) expressed in Escherichia coli measured after 1 hr by HTRF assay.
Series [2] concerns the target GTPase KRas (Homo sapiens, UniProt P01116, G12D). Put plainly: Inhibition of KRAS G12D mutant in human AGS cells assessed as reduction in ERK phosphorylation measured after 3 hrs by In-Cell Western assay. It counts as cell-based.
For series [3], the target named is GTPase KRas (Homo sapiens, UniProt P01116). The series can be described thus: Binding affinity to human AviTEV6His-tagged KRAS isoform 4B wild type (1 to 169 residues) expressed in Escherichia coli BL21 (DE3) assessed as dissociation constant by SPR analysis. The essentials:
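SPR measurement; where the KD fell beyond what the instrument can accurately determine, it was reported as an approximate value.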

Series [4] in a line: Binding affinity to human AviTEV6His-tagged KRAS isoform 4B G12D mutant (1 to 169 residues) expressed in Escherichia coli BL21 (DE3) assessed as dissociation constant by SPR analysis.
The subject of the next series is AGS. The series can be described thus: cells. The note with it: Homo sapiens, 72 h.
A short description of series [5]: Antitumor activity against human Panc 04.03 cells harboring KRAS G12D mutant xenografted in CD-1 nude-Foxn1 mouse assessed as inhibition of tumor growth at 3 mg/kg, ip administered twice a day. It is filed as functional. Particulars: Panc 04.03, ip. The essentials: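 Mice bearing Panc 04.03 (KRAS G12D) xenografts were dosed IP twice daily (BID) at 3, 10 or 30 mg/kg. Tumor volume was tracked against a vehicle cohort, and mean tumor volume differences were tested by two-tailed Student's t test assuming equal variance.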
(A xenograft is tissue or cells of one species grown in another, often human tumour cells in immunodeficient mice.)

Series [6] can be described thus: Antitumor activity against human Panc 04.03 cells harboring KRAS G12D mutant xenografted in CD-1 nude-Foxn1 mouse assessed as tumor regression at 10 mg/kg, ip administered twice a day. Particulars: Panc 04.03, ip.
Series [7] is described as follows: Time during which free drug concentration exceeds IC50 for KRAS G12D mutant-mediated ERK phosphorylation in human Panc 04.03 cells xenografted CD-1 athymic nude-Foxn1nu mouse plasma at 30 mg/kg, ip. The note with it: in vivo.
The nature of series [8]: In vivo inhibition of KRAS G12D mutant in CD-1 athymic nude-Foxn1nu mouse xenografted with human Panc 04.03 cells assessed as reduction in ERK phosphorylation in tumor lysates at 30 mg/kg, ip measured after 1 hr. It counts as functional. The note with it: CD-1, Panc 04.03, Neoplasm. The essentials: (§1)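 The Panc 04.03 xenograft model received 30 mg/kg IP BID. Tumor pERK signal was measured 1 h and 12 h after the second dose. Mean pERK inhibition versus the vehicle cohort was assessed by two-tailed Student's t test with equal variance.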

Another series concerns MKN-1. The series can be described thus: Cytotoxicity against human MKN-1 cells harboring wild type KRAS assessed as reduction in cell viability measured after 3 days by 2D viability assay. Particulars: MKN-1, 72 h.
Series [9] can be described thus: In vivo inhibition of KRAS G12D mutant in CD-1 athymic nude-Foxn1nu mouse xenografted with human Panc 04.03 cells assessed as reduction in ERK phosphorylation in tumor lysates at 30 mg/kg, ip measured after 12 hrs. It counts as functional. Particulars: CD-1, Panc 04.03, Neoplasm. The method in brief:
as §1

Series [10] in a line: AUC (0 to 24 hrs) in CD-1 athymic nude-Foxn1nu mouse xenografted with human Panc 04.03 cells at 30 mg/kg, ip BID. Also on record: time < 24 hr, route intraperitoneal, dose 30 mg/kg. The note with it: in vivo. It is filed as ADME, organism-based.

For the compound `Fc1ccc2cccc(-c3ncc4c(N5C[C@H]6CC[C@@H](C5)N6)nc(OCC56CCCN5CCC6)nc4c3F)c2c1F`, the figures for the IC50 (in [1]; on GTPase KRas [2]) were 7 nM and 97 nM, respectively.
Consider `CN1CCC[C@H]1COc1nc(N2CCOCC2)c2cnc(-c3cc(O)cc4ccccc34)c(F)c2n1`, for which the Kd on GTPase KRas [3] was found to be 560 nM; in series [4], 1500 nM. Also, in series [1], the IC50 amounted to 12000 nM.
Consider `CN(C)CCOc1nc(N2C[C@H]3CC[C@@H](C2)N3)c2cnc(-c3cc(O)cc4ccccc34)c(F)c2n1`, for which the results for the IC50 (in series [1]; at GTPase KRas [2]) were 70 nM and more than 10000 nM, respectively.
The matching figures for `Fc1c(-c2cccc3cccc(Cl)c23)ncc2c(N3C[C@H]4CC[C@@H](C3)N4)nc(OCC34CCCN3CCC4)nc12`: 15 nM and 190 nM.
The matching figures for `Cn1ccnc1CCOc1nc(N2C[C@H]3CC[C@@H](C2)N3)c2cnc(-c3cc(O)cc4ccccc34)c(F)c2n1`: 30 nM and 3500 nM.
Compound `CN1CCC[C@H]1COc1nc(N2C[C@H]3CC[C@@H](C2)N3)c2cnc(-c3cc(O)cc4ccccc34)c(F)c2n1` gave an IC50 in series [1] of 5 nM. The Kd in [4] amounted to 0.8 nM.
Take `C#Cc1c(F)ccc2cc(O)cc(-c3ncc4c(N5C[C@H]6CC[C@@H](C5)N6)nc(OC[C@@]56CCCN5C[C@H](F)C6)nc4c3F)c12`: the IC50 in the series on AGS was 6 nM; in the series on MKN-1, more than 3000 nM. Also, the inhibition in vivo at 3 mg/kg in series [5] came out at 94%. Moreover, the tumor regression % at 10 mg/kg in series [6] stood at 62%. The Kd in [4] worked out at 0.0002 nM. The “T>IC50” value in series [7] came out at 8 h. Moreover, the inhibition in vivo at 30 mg/kg in series [8] was 62%; in series [9], 74%.
`Fc1c(-c2cccc3ccccc23)ncc2c(N3C[C@H]4CC[C@@H](C3)N4)nc(OCC34CCCN3CCC4)nc12`: the IC50 in [1] was 360 nM; on GTPase KRas [2] it was more than 10000 nM.
On to `C#Cc1cccc2cc(O)cc(-c3ncc4c(N5C[C@H]6CC[C@@H](C5)N6)nc(OCC56CCCN5CCC6)nc4c3F)c12`, for which the IC50 in series [1] is less than 2 nM; on GTPase KRas [2], 14 nM.
Take `CN1CCC[C@H]1COc1nc(N2CCNCC2)c2cnc(-c3cccc4cccc(Cl)c34)c(F)c2n1`: the Kd on GTPase KRas [3] turned out to be 36000 nM; in [4] it was 3500 nM.
Regarding `Fc1c(-c2cccc3cccc(F)c23)ncc2c(N3C[C@H]4CC[C@@H](C3)N4)nc(OCC34CCCN3CCC4)nc12`, the results for the IC50 (in series [1]; on GTPase KRas [2]) were 12 nM and 380 nM, respectively.
Regarding `CN1CCN(c2nc(OC[C@@H]3CCCN3C)nc3c(F)c(-c4cc(O)cc5ccccc45)ncc23)CC1`, the Kd was 6200 nM at GTPase KRas [3] and 8700 nM in series [4]. The IC50 in series [1] was found to be 54000 nM.
For `Oc1cc(-c2ncc3c(N4C[C@H]5CC[C@@H](C4)N5)nc(OCCN4C[C@@H]5C[C@H]4CO5)nc3c2F)c2ccccc2c1`, the IC50 in [1] was determined as 62 nM; at GTPase KRas [2], 3000 nM.
The matching figures for `Oc1cc(-c2ncc3c(N4C[C@H]5CC[C@@H](C4)N5)nc(OCC45CCCN4CCC5)nc3c2F)c2c(Cl)cccc2c1`: less than 2 nM and 63 nM.
`C#Cc1c(F)ccc2cccc(-c3ncc4c(N5C[C@H]6CC[C@@H](C5)N6)nc(OCC56CCCN5CCC6)nc4c3F)c12`: the IC50 in series [1] is less than 2 nM; on GTPase KRas [2], 24 nM. In series [10], this compound came in with an AUC at 24 h of 9500 ng·h/mL.
Turning to `Oc1cc(-c2ncc3c(N4CC5CCC(C4)N5)ncnc3c2F)c2ccccc2c1`, on GTPase KRas [2], the IC50 is more than 10000 nM.
In turn, `Oc1cc(-c2ncc3c(N4C[C@H]5CC[C@@H](C4)N5)nc(OC[C@@]45CCCN4C[C@H](F)C5)nc3c2F)c2ccccc2c1` displayed an IC50 in [1] of less than 2 nM.
Take `CN(C)C1CN(c2nc(N3CC4CCC(C3)N4)c3cnc(-c4cc(O)cc5ccccc45)c(F)c3n2)C1`: the IC50 is 69 nM in [1] and 1300 nM on GTPase KRas [2].
Taken in the same sequence, the figures for `OCc1cccc2cccc(-c3ncc4c(N5C[C@H]6CC[C@@H](C5)N6)nc(OCC56CCCN5CCC6)nc4c3F)c12` were 79 nM and more than 10000 nM.
With `CN1CCC[C@H]1COc1nc(N2CCNCC2)c2cnc(-c3cc(O)cc4ccccc34)c(F)c2n1`, it took 980 nM to reach half-maximal inhibition in series [1] (IC50). The Kd in series [4] was 190 nM.
For `Oc1cc(-c2ncc3c(N4C[C@H]5CC[C@@H](C4)N5)nc(OCC45CCCN4CCC5)nc3c2F)c2ccccc2c1`, the IC50 in [1] was less than 2 nM; at GTPase KRas [2], 270 nM.
For `CN1CCC[C@H]1COc1nc(N2CCCNCC2)c2cnc(-c3cc(O)cc4ccccc34)c(F)c2n1`, it took 2600 nM to reach half-maximal inhibition in series [1] (IC50). In addition, the Kd in [4] was 420 nM.
As to `C#Cc1cccc2cccc(-c3ncc4c(N5C[C@H]6CC[C@@H](C5)N6)nc(OCC56CCCN5CCC6)nc4c3F)c12`, the values for the IC50 (in series [1]; at GTPase KRas [2]) were 3 nM and 71 nM, respectively.
The matching figures for `CCc1cccc2cccc(-c3ncc4c(N5C[C@H]6CC[C@@H](C5)N6)nc(OCC56CCCN5CCC6)nc4c3F)c12`: 6 nM and 200 nM.
In the case of `CN1CCC[C@H]1COc1nc(N2CC3CCC2CN3)c2cnc(-c3cc(O)cc4ccccc34)c(F)c2n1` (stereo partly specified), the IC50 in series [1] was found to be 68 nM. Moreover, the Kd in series [4] came out at 9 nM.
As for `COc1cccc2cccc(-c3ncc4c(N5C[C@H]6CC[C@@H](C5)N6)nc(OCC56CCCN5CCC6)nc4c3F)c12`, the figures for the IC50 (in series [1]; at GTPase KRas [2]) were 86 nM and 1200 nM, respectively.
The compound `Oc1cc(-c2ncc3c(N4C[C@H]5CC[C@@H](C4)N5)nc(OC[C@]45CCCN4C[C@@H](F)C5)nc3c2F)c2ccccc2c1` showed a 50% inhibitory concentration (IC50) in [1] of less than 2 nM.
`Cc1cccc2cccc(-c3ncc4c(N5C[C@H]6CC[C@@H](C5)N6)nc(OCC56CCCN5CCC6)nc4c3F)c12`: the figures for the IC50 (in series [1]; on GTPase KRas [2]) were 45 nM and 2500 nM, respectively.
The matching figures for `Fc1ccc2cccc(-c3ncc4c(N5C[C@H]6CC[C@@H](C5)N6)nc(OCC56CCCN5CCC6)nc4c3F)c2c1`: 27 nM and 370 nM.
As for `CN1CCC[C@H]1COc1nc(N2CC3CC(C2)N3)c2cnc(-c3cc(O)cc4ccccc34)c(F)c2n1` (mixture of isomers), the IC50 in series [1] amounted to 310 nM. The Kd in [4] came out at 73 nM.
Taken in the same sequence, the figures for `CC1CN(c2nc(OC[C@@H]3CCCN3C)nc3c(F)c(-c4cc(O)cc5ccccc45)ncc23)CCN1` (mixture of isomers) were 2100 nM and 380 nM.
Taken in the same sequence, the figures for `CC1CNCCN1c1nc(OC[C@@H]2CCCN2C)nc2c(F)c(-c3cc(O)cc4ccccc34)ncc12` (mixture of isomers) were 1500 nM and 280 nM.
The matching figures for `CN1CCC[C@H]1COc1nc(N2CC3CC2CN3)c2cnc(-c3cc(O)cc4ccccc34)c(F)c2n1` (mixture of isomers): 650 nM and 96 nM.
As for `O=C1CCC2(COc3nc(N4CC5CCC(C4)N5)c4cnc(-c5cc(O)cc6ccccc56)c(F)c4n3)CCCN12` (racemic), the results for the concentration for half-maximal inhibition (IC50) (in series [1]; at GTPase KRas [2]) were 750 nM and more than 10000 nM, respectively.
The matching figures for `Oc1cc(-c2ncc3c(N4CC5CCC(C4)N5)nc(OCC45CCCCN4CCC5)nc3c2F)c2ccccc2c1` (racemic): 12 nM and 650 nM.
